In the library only some 2.3% were active in any assay of this set; here they are far more common.
Rpn11 inh: Rpn11 (PSMD14) deubiquitinase inhibitors, primary screen, biochemical, fluorescence polarization, uHTS. 26S proteasome non-ATPase regulatory subunit 14 (Homo sapiens), O00487. human 26S proteasome, Ub4-pepOG fluorescence polarization; 20S core pre-blocked with epoxomicin. inhibition, % at 20 µM. 0.59% of 360,000 active. AID 588493, 2011;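 active means inhibition at 20 µM, scaled to each plate's controls, above about 33%, limit read from the data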
DNMT1 block: human DNMT1 methyltransferase inhibitors, primary screen, biochemical, molecular beacon, fluorescence, HinP1I cleavage, uHTS; inhibition (reported as % activation of signal), % at 10 µM; 0.83% of 360,000 active; in the data active means inhibition above about 50%
STEP block: STEP phosphatase inhibitors, primary screen, biochemical, fluorescence intensity, uHTS; Tyrosine-protein phosphatase non-receptor type 5 (Homo sapiens), P54829; inhibition, % at 20 µM; 0.25% of 360,000 active; AID 588621, 2011; recombinant STEP, OMFP fluorogenic substrate;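 active means inhibition at 20 µM, scaled per plate between control wells, above about 37%, limit read from the data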
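Assay system: isolated STEP enzyme / Timing: 20 min at room temperature, dark / Doses: 20 µM, 1% DMSO / Technique: fluorescence intensity, excitation 480 nm, emission 540 nm / Reagent: fluorogenic phosphatase substrate OMFP at 25 µM final / Measure: percent inhibition scaled to no-enzyme and uninhibited-enzyme controls, plate-pattern corrected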
Scp-1 inhibitor: Scp-1 phosphatase inhibitors, primary screen, biochemical, colorimetric, uHTS. inhibition, % at 20 µM. 0.88% of 340,000 active. AID 493091, 2011. Recombinant Scp1, phosphopeptide, malachite green phosphate absorbance;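 active means inhibition above about 50% at 20 µM, limit read from the data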
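Material – SCP-1 phosphatase catalytic domain, residues 76-261 · Buffer or medium – Acidic Tris acetate buffer with magnesium and detergent · Also added – Phospho 17-mer peptide substrate · Compound – single 20 µM dose, 1% DMSO · Times – 45 min room-temperature reaction, 5 min colour, 30 min stabiliser · Technique – Phosphate-binding colour reagent, absorbance read at 630 nm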
SUMO1-SIM PPI: modulators of SUMO1 protein-protein interactions, primary screen, biochemical, uHTS. SUMO1 binding to a labelled peptide, TR-FRET, 1 h. 0.33% of 360,000 active. inhibition, % at 20 µM. Small ubiquitin-related modifier 1 (Homo sapiens), P63165. AID 602429, 2012; in the data active means inhibition above about 37%
LMPTP block: LMPTP phosphatase inhibitors, primary screen, biochemical, fluorescence intensity, uHTS | recombinant LMPTP-A, OMFP fluorogenic substrate | inhibition, % at 20 µM | 0.22% of 360,000 active;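 active means compounds that cut the enzyme signal by at least half of the control window in the single-dose screen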
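Material: LMPTP-A; amount: 0.625 nM enzyme; doses: single 20 µM dose; times: reaction 50 min, room temperature, dark; technique: fluorescence intensity of OMFP turnover product; benchmarks: no-enzyme and uninhibited controls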
Scp-1 conf: Scp-1 phosphatase inhibitors, retest, confirmation, biochemical, colorimetric, single concentration. 61% of 2,500 active. recombinant SCP-1 catalytic domain, phosphate release, malachite green absorbance. AID 540281, 2011. inhibition, % at 20 µM. shares compounds with Scp-1 inhibitor
Scp-1 MG ctr: colorimetric readout interference by compounds, confirmation, artefact control for Scp-1 inhibitor project, biochemical, single concentration | shares compounds with Scp-1 inhibitor | Colorimetric interference counterscreen, malachite green absorbance 630 nm | apparent inhibition (interference), % at 20 µM | 2,500 tested, under 10 active;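 further: compounds added after enzyme reaction finished so only phosphate colour detection is probed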
Scp1 DSF: Scp-1 binding by thermal shift, confirmation, orthogonal assay for Scp-1 inhibitor project, biophysical, differential scanning fluorimetry. shares compounds with Scp-1 inhibitor. Recombinant SCP1, Sypro Orange thermal shift Tm. thermal shift relative to vanadate control, % at 40 µM. 25% of 1,500 active. AID 540329, 2011;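 active means substances whose mean melting-temperature shift, as a percentage of the reference inhibitor's shift, reaches about 5.3%, limit read from the data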
DNMT1 confirm: DNMT1 methyltransferase inhibitor retest, confirmation, biochemical, molecular beacon, fluorescence, single concentration; shares compounds with DNMT1 block; DNMT1 molecular beacon HinP1I cleavage; inhibition, % at 10 µM; 8% of 2,300 active;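 active means average inhibition of at least 30% in the single-concentration confirmation test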
DNMT1 interf: beacon fluorescence artifact counter-screen | activation (fluorescence interference), % at 10 µM | 1% of 2,300 active | DNMT1 molecular beacon spectral interference counterscreen, fluorescence 485/520 | shares compounds with DNMT1 block | AID 602387;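 active means activation of at least 30% at 10 µM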;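 further: DNMT1 catalytic domain with a HinP1I cleavage step and a FAM/dabcyl DNA beacon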
Rpn11 confirm: Rpn11 (PSMD14) deubiquitinase inhibitors, confirmation, biochemical, fluorescence polarization, single concentration. purified human 26S proteasome, Ub4-pepOG fluorescence polarization; proteasome pretreated with epoxomicin. 29% of 1,900 active. inhibition, % at 20 µM. shares compounds with Rpn11 inh; in the data active means inhibition above about 40%
MMP-2 inh: MMP-2 enzyme inhibition, confirmation, counter-screen for RPN11 inhibitor project, biochemical, fluorescence, single concentration | shares compounds with Rpn11 inh | recombinant MMP-2, FRET peptide cleavage fluorescence | inhibition, % at 20 µM | 4% of 1,900 active | AID 602330, 2012; in the data active means inhibition above about 40%;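 further: human MMP-2 activated beforehand with APMA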
Thrombin inh: bovine thrombin protease inhibition, confirmation, counter-screen for Rpn11 inhibitor project, biochemical, fluorescence polarization, single concentration. shares compounds with Rpn11 inh. AID 602333, 2012. 13% of 1,900 active. bovine thrombin cleavage of Ub4-pepOG. inhibition, % at 20 µM;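 active means mean inhibition at least 40% at 20 µM, or signal 3 deviations below plate average, so some actives read negative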
Numbers stand for hits; – = inactive; · = no result given.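 How the source made its calls, unless noted: active means inhibition of at least 30% at 20 µM; inactive means the rest.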

SMILES	Rpn11 inh	DNMT1 block	STEP block	Scp-1 inhibitor	SUMO1-SIM PPI	LMPTP block	Scp-1 conf	Scp-1 MG ctr	Scp1 DSF	Rpn11 confirm	MMP-2 inh	Thrombin inh	others
CC(=O)Nc1cnc(-c2cc(C)c(O)c(C)c2)cn1	–	–	–	·	–	–	·	·	·	·	·	·
N#Cc1ccc(-c2c(-c3ccccc3)ncc3cc(F)ccc23)cc1	–	–	–	–	–	–	·	·	·	·	·	·
COc1ccc(Br)cc1C(=O)Nc1cccc(-c2nnc(-c3ccco3)o2)c1	121	–	–	98	–	–	72	–	–	–	–	–
COC(=O)c1ccc(C)c(NC(=O)CSc2sc3c(O)cc(=O)[nH]c3c2C#N)c1	44	–	–	68	–	–	53	–	12	–	–	–
CCC(=O)Nc1c(C#N)c2nc3ccccc3nc2n1-c1ccc(C)cc1	–	–	–	–	–	–	·	·	·	·	·	·
COc1cccc2cc(C(=O)Nc3ccc(F)cc3)c(=Nc3ccc(C(=O)O)cc3)oc12	128	–	–	102	–	–	–	–	·	117	–	–
Cc1ccccc1NC(=O)Cn1nnc(S(=O)(=O)c2ccc(C(C)(C)C)cc2)c1N	55	61	–	106	–	–	76	–	–	–	–	–	DNMT1 confirm=–;DNMT1 interf=–
CCN(CC(=O)Nc1c(F)cccc1F)C(=O)CCc1nc2sc3c(c2c(=O)[nH]1)CCCC3	68	54	–	65	–	–	59	–	9.0	64	–	41	DNMT1 confirm=–;DNMT1 interf=–
COc1ccc(NC(=O)c2sc3nc(N4CCOCC4)c4c(c3c2N)CCCC4)c(OC)c1	–	–	–	–	–	–	·	·	·	·	·	·
COc1cc(/C=C/c2[nH]c(=O)[nH]c(=O)c2[N+](=O)[O-])ccc1OCCC(C)C	56	–	–	63	–	–	71	–	–	–	–	–
CCN1Cc2c(/C=C/c3ccccc3)nc3ccc(OC)cc3c2N(c2cccc(Cl)c2)C1	·	–	–	–	–	–	·	·	·	·	·	·
CC(O)CSc1nc2c(c(=O)[nH]c(=O)n2C)n1Cc1ccccc1Cl (stereo unspecified)	–	–	–	–	–	–	·	·	·	·	·	·
Nc1nc(SCc2ccc(Cl)cc2Cl)nc2nc3c(cc12)CCCC3	42	90	–	97	–	–	76	–	–	46	–	–	DNMT1 confirm=–;DNMT1 interf=–
Cc1ccc(NC(=O)c2nc[nH]c2C(=O)NCCCCCCNC(=O)c2[nH]cnc2C(=O)Nc2ccc(C)cc2)cc1	–	–	–	–	–	–	·	·	·	·	·	·
COc1ccc(C(=O)C(=O)c2ccc(OCCO)cc2)cc1	–	–	–	–	–	–	·	·	·	·	·	·
Cc1ccc(-n2nnc3c(=O)n(CC(=O)NCc4ccccc4)cnc32)cc1	43	–	–	93	–	–	86	–	–	49	–	–
COc1ccccc1-n1cnc2c(c1=O)c1nc3ccccc3nc1n2-c1ccc(C)c(C)c1	54	–	–	96	–	–	67	–	–	–	–	–
O=C(NCCCN1CCCC1=O)Nc1ccccc1F	–	–	–	–	–	–	–	–	·	·	·	·

Bioassay records: PubChem, Sanford-Burnham Center for Chemical Genomics
